# Data as given in ChEMBL document CHEMBL5653630, “Activation of the p53-MDM4 regulatory axis defines the anti-tumour response to PRMT5 inhibition through its role in regulating cellular splicing” (Sci Rep, 2018).
# Calls of active or inactive are those of the source. The calls are words filed in the database; no cut-off is given here.
# Assays:
# MDA-MB-468 = test: Induction of cell cycle arrest in human MDA-MB-468 cells assessed as increase in sub-2n cell population measured upto 5000 nM measured for 7 to 10 days by propidium iodide staining based flow cytometric analysis; assay type: functional; settings: time 7-10 day
# JVM-2 = test: Induction of cell cycle arrest in human JVM-2 cells assessed as increase in 2n cell population measured upto 5000 nM measured for 3 days by propidium iodide staining based flow cytometric analysis; assay type: functional; settings: time 3.0 day
# Z-138 [1] = test: Induction of cell cycle arrest in human Z138 cells assessed as accumulation of cells at G1 phase cells incubated for 1 to 10 days by propidium iodide staining based flow cytometric analysis; assay type: functional; settings: dose <= 1000.0 nM, time 1-10 day
# Z-138 [2] = test: In vivo inhibition of PRMT5 in human Z138 cells xenografted in mouse assessed as increase in SESN1 expression at 100 mg/kg, po BID measured for 7 days; assay type: functional, organism-based; settings: time 7.0 day
# [3] = Antiproliferative activity against human HUH-6-clone5 cells assessed as cell growth inhibition incubated for 10 days; assay type: functional; settings: HUH-6-clone5, 240 h, time 10 day
# Procedure, shortened: (§1)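 Outsourced panel run in 384-well plates. Cells were grown in RPMI-1640/10% FBS or a special medium at 37°C, 5% CO2. Compound was added 24 h after seeding as a 10-point, 3.16-fold series in 0.1% DMSO. Medium was refreshed and cells re-dosed at 168 h, with a time-zero plate kept. At 240 h cells were fixed, nuclei stained and imaged. gIC50 is growth midway between untreated and time zero, from a 4-parameter fit.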
# Malme-3M = test: Antiproliferative activity against human Malme-3M cells assessed as cell growth inhibition incubated for 10 days; assay type: functional; settings: 240 h, time 10 day
# KLE = test: Antiproliferative activity against human KLE cells assessed as cell growth inhibition incubated for 10 days; assay type: functional; settings: 240 h, time 10 day
# Procedure, shortened: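 Cells grown in RPMI-1640 with 10% FBS, 2 mM L-alanyl-L-glutamine and 1 mM Na pyruvate (or special medium) at 37°C, 5% CO2. Compound was added 24 h after seeding, with a parallel time-zero plate. Medium was replaced and the compound re-dosed at 168 h. Dosing used 10 concentrations (3.16-fold dilutions, 0.1% DMSO) over a 240 h incubation. Nuclei were stained and imaged. gIC50 is growth midway between untreated and time-zero, from a 4-parameter fit.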
# [4] = Antiproliferative activity against human C32TG cells assessed as cell growth inhibition incubated for 10 days; assay type: functional; settings: 240 h, time 10 day
# Procedure, shortened: (§2)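 Cells kept in RPMI-1640 with 10% FBS, 2 mM L-alanyl-L-glutamine and 1 mM Na pyruvate (or a special medium) at 37°C, 5% CO2. Compound added 24 h after seeding, 10 concentrations in 3.16-fold dilution, 0.1% DMSO final. Medium replaced and cells re-dosed at 168 h; 240 h incubation. Nuclei fixed, dye-stained and imaged. gIC50 = growth midway between untreated and time-zero cell counts, from a 4-parameter fit.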
# HuP-T4 = test: Antiproliferative activity against human HuP-T4 cells assessed as cell growth inhibition incubated for 10 days; assay type: functional; settings: HuP-T4, 240 h, time 10 day
# Procedure, shortened: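 Cells grown at 37°C under 5% CO2 in RPMI-1640 with 10% FBS, 2 mM L-alanyl-L-glutamine and 1 mM pyruvate (or a special medium), then seeded in 384-well plates. Compound was added 24 h later as a 10-point, 3.16-fold series in 0.1% DMSO final. Medium was replaced and cells re-dosed at 168 h; 240 h total. Nuclear-dye imaging gave cell counts, with a time-zero plate. gIC50 is growth halfway to time zero, from a 4-parameter fit.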
# C32 = test: Antiproliferative activity against human C32 cells assessed as cell growth inhibition incubated for 10 days; assay type: functional; settings: C32, 240 h, time 10 day; procedure, shortened: as §2
# Hs 294T = test: Antiproliferative activity against human Hs294T cells assessed as cell growth inhibition incubated for 10 days; assay type: functional; settings: 240 h, time 10 day
# Procedure, shortened: (§3)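 Eurofins panel, 384-well. Cells kept in RPMI-1640 with 10% FBS, 2 mM L-alanyl-L-glutamine and 1 mM Na pyruvate, or in a special medium, at 37°C under 5% CO2. Compound added 24 h after seeding as 10 concentrations in 3.16-fold steps, 0.1% DMSO final. Medium replaced and compound re-dosed at 168 h. After 240 h, cells fixed and nuclei stained for imaging. gIC50 = growth midway between untreated cells and time-zero count.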
# CAKI-1 = test: Antiproliferative activity against human CAKI-1 cells assessed as cell growth inhibition incubated for 10 days; assay type: functional; settings: CAKI-1, 240 h, time 10 day; procedure, shortened: as §2
# CRO-AP2 = test: Antiproliferative activity against human CRO-AP2 cells assessed as cell growth inhibition incubated for 10 days; assay type: functional; settings: CRO-AP2, 240 h, time 10 day; procedure, shortened: as §1
# [5] = Antiproliferative activity against human BM-1604 cells assessed as cell growth inhibition incubated for 10 days; assay type: functional; settings: BM-1604, 240 h, time 10 day; procedure, shortened: as §2
# [6] = Antiproliferative activity against human BC1 cell line assessed as cell growth inhibition incubated for 10 days; assay type: functional; settings: BC1, 240 h, time 10 day; procedure, shortened: as §2
# BXPC-3 = test: Antiproliferative activity against human BXPC-3 cells assessed as cell growth inhibition incubated for 10 days; assay type: functional; settings: BXPC-3, 240 h, time 10 day; procedure, shortened: as §2
# [7] = biological target: Protein arginine N-methyltransferase 5 (Homo sapiens) (UniProt O14744); test: Inhibition of PRMT5 in human Z138 cells assessed as effect on KHSRP level by measuring fold change by LC-MS/MS analysis relative to control; assay type: cell-based
# Sequence of Protein arginine N-methyltransferase 5 (Homo sapiens) (O14744 whole entry): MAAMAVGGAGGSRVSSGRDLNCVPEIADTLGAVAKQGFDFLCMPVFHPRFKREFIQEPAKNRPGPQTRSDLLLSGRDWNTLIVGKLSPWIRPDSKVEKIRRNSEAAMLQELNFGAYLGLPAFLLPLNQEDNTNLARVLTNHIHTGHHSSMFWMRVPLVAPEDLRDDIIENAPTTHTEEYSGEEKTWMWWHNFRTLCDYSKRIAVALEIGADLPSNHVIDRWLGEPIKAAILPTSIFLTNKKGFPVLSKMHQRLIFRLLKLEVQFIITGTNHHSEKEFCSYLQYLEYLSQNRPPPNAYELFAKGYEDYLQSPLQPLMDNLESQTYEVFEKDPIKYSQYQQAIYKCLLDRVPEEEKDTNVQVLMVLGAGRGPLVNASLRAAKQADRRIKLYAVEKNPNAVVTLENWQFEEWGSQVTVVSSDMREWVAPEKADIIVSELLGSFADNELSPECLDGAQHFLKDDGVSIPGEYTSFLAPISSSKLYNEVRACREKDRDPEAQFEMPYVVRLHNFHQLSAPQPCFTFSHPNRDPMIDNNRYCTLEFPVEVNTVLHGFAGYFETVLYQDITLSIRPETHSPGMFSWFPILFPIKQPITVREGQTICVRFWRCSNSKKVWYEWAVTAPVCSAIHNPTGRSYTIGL
# HT-1080 = test: Antiproliferative activity against human HT-1080 cells assessed as cell growth inhibition incubated for 10 days; assay type: functional; settings: HT-1080, 240 h, time 10 day; procedure, shortened: as §1
# SW837 = test: Antiproliferative activity against human SW837 cells assessed as cell growth inhibition incubated for 10 days; assay type: functional; settings: SW837, 240 h, time 10 day
# Hs 695T = test: Antiproliferative activity against human Hs 695T cells assessed as cell growth inhibition incubated for 10 days; assay type: functional; settings: 240 h, time 10 day; procedure, shortened: as §3
# SW1353 = test: Antiproliferative activity against human SW1353 cells assessed as cell growth inhibition incubated for 10 days; assay type: functional; settings: SW1353, 240 h, time 10 day
# NCI-H446 = test: Antiproliferative activity against human NCI-H446 cells assessed as cell growth inhibition incubated for 10 days; assay type: functional; settings: NCI-H446, 240 h, time 10 day
# JEG-3 = test: Antiproliferative activity against human JEG-3 cells assessed as cell growth inhibition incubated for 10 days; assay type: functional; settings: JEG-3, 240 h, time 10 day
# Procedure, shortened: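 Eurofins-panel 10-day assay in 384-well plates. Cells grown in RPMI-1640 with 10% FBS, 2 mM L-alanyl-L-glutamine and 1mM Na pyruvate, or a special medium, at 37°C in 5% CO₂. Compound added 24 h after seeding, 10-point 3.16-fold series in 0.1% DMSO. Medium replaced and compound re-dosed at 168 h. Nuclei fixed and stained after 240 h, then imaged to give a relative cell count. gIC50 is the concentration giving growth midway between untreated and time-zero counts, from a 4-parameter fit.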
# HEC-1-A = test: Antiproliferative activity against human HEC-1-A cells assessed as cell growth inhibition incubated for 10 days; assay type: functional; settings: 240 h, time 10 day; procedure, shortened: as §1
# SW872 = test: Antiproliferative activity against human SW872 cells assessed as cell growth inhibition incubated for 10 days; assay type: functional; settings: SW872, 240 h, time 10 day
structure (smiles),measurement,setting,value
CC(=O)N1CCC(Nc2cc(C(=O)NC[C@H](O)CN3CCc4ccccc4C3)ncn2)CC1 [PEMRAMETOSTAT],Activity,MDA-MB-468,Active
same,Activity,JVM-2,Active
same,Activity,Z-138 [1],Dose-Dependent Effect
same,inhibition,Z-138 [2],Active
O=C(NC[C@H](O)CN1CCc2ccccc2C1)c1ccnc(NC2CCC2)c1,GI50,[3],0.361 µM
same,GI50,Malme-3M,0.265 µM
same,GI50,KLE,10 µM
same,GI50,[4],0.103 µM
same,GI50,HuP-T4,0.0849 µM
same,GI50,C32,0.0141 µM
same,GI50,Hs 294T,0.0123 µM
same,GI50,CAKI-1,0.0688 µM
same,GI50,CRO-AP2,0.25 µM
same,GI50,[5],0.142 µM
same,GI50,[6],0.0696 µM
same,GI50,BXPC-3,0.16 µM
same,fold change (FC),[7],-7.8
same,GI50,HT-1080,0.0535 µM
same,GI50,SW837,0.102 µM
same,GI50,Hs 695T,0.602 µM
same,GI50,SW1353,0.129 µM
same,GI50,NCI-H446,0.57 µM
same,GI50,JEG-3,0.216 µM
same,GI50,HEC-1-A,2.44 µM
same,GI50,SW872,0.054 µM
